The target in assay [1] is T1, Orexin/Hypocretin receptor type 1 (Homo sapiens) (UniProt O43613).
T1 sequence (whole entry): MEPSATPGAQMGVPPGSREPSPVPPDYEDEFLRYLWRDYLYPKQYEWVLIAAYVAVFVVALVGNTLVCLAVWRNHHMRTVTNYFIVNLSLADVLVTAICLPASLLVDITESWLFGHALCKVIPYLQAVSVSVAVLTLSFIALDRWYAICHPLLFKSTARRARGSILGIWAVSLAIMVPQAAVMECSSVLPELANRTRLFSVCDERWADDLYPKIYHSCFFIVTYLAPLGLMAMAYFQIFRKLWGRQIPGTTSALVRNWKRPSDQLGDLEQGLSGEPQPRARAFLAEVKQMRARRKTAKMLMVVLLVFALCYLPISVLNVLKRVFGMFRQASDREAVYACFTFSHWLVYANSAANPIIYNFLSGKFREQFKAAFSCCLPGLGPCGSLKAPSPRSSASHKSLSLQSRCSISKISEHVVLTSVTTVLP
The assay can be described thus: Antagonist activity at OX1 receptor expressed in CHO cells assessed as inhibition of orexin-A-induced calcium mobilization by FlexStation assay. The class given is functional, cell-based. The method in brief:
(§1)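 Cells stably expressing OX1 or OX2 receptor, dye-loaded 1 h. EC50s came from a three-parameter logistic fit. Ke = [L]/(DR−1), DR = A'/A. Duplicates; ≥3 (OX1) or ≥2 (OX2) independent experiments.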

Assay [2] deals with T1, Orexin/Hypocretin receptor type 1 (Homo sapiens). The assay can be described thus: Agonist activity at OX1 receptor expressed in CHO cells at 10 uM by FlexStation assay. The class given is functional, cell-based. The method in brief: (§2)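 Separate cell lines stably expressing OX1 or OX2 receptor were loaded with calcium-sensitive dye for 1 h. Compounds were tested alone at 10 µM for intrinsic agonist activity, read as a rise in fluorescence (intracellular calcium) on the FlexStation.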

Assay [3] in a line: Selectivity ratio of Ke for OX2 receptor to Ke for OX1 receptor.
For assay [4], the target named is T2, Orexin receptor type 2 (Homo sapiens) (UniProt O43614).
T2 sequence (whole entry): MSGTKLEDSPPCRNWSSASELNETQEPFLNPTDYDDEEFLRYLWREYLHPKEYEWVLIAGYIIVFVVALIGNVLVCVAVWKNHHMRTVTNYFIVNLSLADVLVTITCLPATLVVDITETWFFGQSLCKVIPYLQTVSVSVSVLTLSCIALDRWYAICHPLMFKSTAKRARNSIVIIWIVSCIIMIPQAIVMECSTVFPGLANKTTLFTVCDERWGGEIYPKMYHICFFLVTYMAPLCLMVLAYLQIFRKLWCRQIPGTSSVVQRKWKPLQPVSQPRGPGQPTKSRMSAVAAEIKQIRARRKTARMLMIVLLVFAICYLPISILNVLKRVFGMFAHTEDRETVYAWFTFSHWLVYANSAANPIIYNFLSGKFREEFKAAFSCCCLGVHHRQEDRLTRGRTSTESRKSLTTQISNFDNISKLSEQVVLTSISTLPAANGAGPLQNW
The assay can be described thus: Agonist activity at OX2 receptor expressed in CHO cells at 10 uM by FlexStation assay. The class given is functional, cell-based. The method in brief:
as §2

Assay [5] addresses T2, Orexin receptor type 2 (Homo sapiens). The assay can be described thus: Antagonist activity at OX2 receptor expressed in CHO cells assessed as inhibition of orexin-A-induced calcium mobilization by FlexStation assay. Type of assay: functional, cell-based. The method in brief:
as §1

Each structure is given as a SMILES string. Calls of active or inactive are those of the source. The rule behind the calls is not given here.

Regarding `COc1ccc(NC(=O)Nc2ccnc3c(F)cccc23)cc1OC`, the values for the Ke in assay [1] and in assay [5] were 965 nM and above 10000 nM, respectively. Also, the outcome in assay [2] and in assay [4] was inactive. The Ratio Ke in assay [3] is above 10.

In the case of `CN(C)c1ccc(CC(=O)Nc2ccnc3c(F)cccc23)cc1`, the Ke in assay [1] and in assay [5] was above 10000 nM each time. For the same molecule, the result in assay [2] and in assay [4] was inactive.

On to `O=C(Nc1ccc2c(c1)OCO2)Nc1ccnc2c(F)cccc12`, for which the Ke in assay [1] is 13.4 nM; in assay [5] it was 1620 nM. The outcome in assay [2] and in assay [4] was inactive.

Take `Cc1nc2ccc(NC(=O)Nc3ccnc4cccnc34)cc2o1`: the Ke in assay [1] was determined as 45 nM; in assay [5], 1190 nM. Besides, the result in assay [2] and in assay [4] was inactive. The Ratio Ke in assay [3] came out at 50.

The values are drawn from ChEMBL document CHEMBL1770060, “Diaryl urea analogues of SB-334867 as orexin-1 receptor antagonists” (Bioorg Med Chem Lett, 2011).
